According to ChEMBL document CHEMBL4402562, “Discovery of Novel Peptidomimetic Boronate ClpP Inhibitors with Noncanonical Enzyme Mechanism as Potent Virulence Blockers in Vitro and in Vivo” (J Med Chem, 2020):
The source made the active and inactive calls. The rule behind the calls is not given here.

How the values were obtained:
[1] = test system: Staphylococcus aureus; assay: Inhibition of virulence-related genes expression in methicillin-resistant Staphylococcus aureus ATCC 33591 assessed as reduction in aur expression at 4 to 16 uM by qPCR analysis relative to control; assay type: functional, organism-based
In short: (§1)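 Total RNA from 2×10⁸ CFU treated MRSA by liquid-nitrogen freeze-thaw and TRIzol; qPCR relative to gyrB endogenous control; three experiments, triplicate wells.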

[2] = Inhibition of Staphylococcus aureus ClpXP expressed in Escherichia coli […] using FITC-casein substrate in presence of ATP-regenerating system incubated for 50 mins by fluorescence based assay
In short: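 3.6 μM SaClpP with 3 μM SaClpX in 25 mM Hepes pH 7.5, 20 mM MgCl2, 30 mM KCl, 0.03% Tween 20, 10% glycerol, 2 mM DTT. ATP regeneration: 4 mM ATP, 20 U/mL creatine kinase, 16 mM creatine phosphate. FITC-casein 0.048 mg/mL, 494/521 nm for 50 min; slope 300–1200 s vs DMSO. Thrice, triplicate wells.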

[3] = test system: Staphylococcus aureus; assay: Growth inhibition of methicillin-resistant Staphylococcus aureus ATCC 33591 up to 64 uM incubated for 18 hrs by broth microdilution method; assay type: functional, organism-based
In short: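 MRSA ATCC 33591 at ~5×10⁵ CFU/mL in MHB with graded compound concentrations vs DMSO; OD600 growth curves over 18 h; three experiments, triplicate wells. MIC by CLSI broth microdilution in CAMHB, 0.5-256 µg/mL, 18 h at 37 °C, lowest concentration with no visible growth.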

[4] = Toxicity in BALB/c mouse model of skin abscess infected with methicillin-resistant Staphylococcus aureus ATCC 33591 assessed as increase in direct bilirubin levels at 1.5 to 3 mg/kg injected into shaved area of skin once daily for 4 days measured on day 14; assay type: organism-based; settings: in vivo, other, 96 h
In short: (§2)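 Infected BALB/c mice (n=5/group) dosed 1.5 or 3 mg/kg into the infected skin once daily for 4 days; blood collected on day 4 and day 14, centrifuged 3,500 rpm 15 min, serum biochemistry analysed.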

[5] = test system: Staphylococcus aureus; assay: Inhibition of Staphylococcus aureus NCTC8325 with delta clpP assessed as reduction in bacteria-induced hemolysis of sheep erythrocytes by measuring hemoglobin release at 0.5 to 64 uM; assay type: functional, organism-based
In short: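 S. aureus NCTC8325 ΔclpP grown in MHB from OD600 0.05 to ~0.6 at 37 °C, then 8 h with serially diluted inhibitor or DMSO. Culture supernatant mixed 1:1 with 5% sheep erythrocytes, centrifuged 1,500 rpm for 15 min, hemoglobin at 545 nm. Thrice, triplicate tubes.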

[6] = Toxicity in BALB/c mouse model of skin abscess infected with methicillin-resistant Staphylococcus aureus ATCC 33591 assessed as effect on alanine transaminase levels at 1.5 to 3 mg/kg injected into shaved area of skin once daily for 4 days; assay type: organism-based; settings: in vivo, other, 96 h; in short: as §2
[7] = test system: Staphylococcus aureus; assay: Inhibition of virulence-related genes expression in methicillin-resistant Staphylococcus aureus ATCC 33591 assessed as reduction in hla expression at 4 to 16 uM by qPCR analysis relative to control; assay type: functional, organism-based; in short: as §1
[8] = Toxicity in BALB/c mouse model of skin abscess infected with methicillin-resistant Staphylococcus aureus ATCC 33591 assessed as increase in AST levels at 1.5 to 3 mg/kg injected into shaved area of skin once daily for 4 days measured on day 14; assay type: organism-based; settings: in vivo, other, 96 h; in short: as §2
[9] = Inhibition of AlgW (unknown origin) up to 100 uM pre-incubated for 10 mins before Abz-T-V-A-W-pNA addition and measured after 1 hr by fluorescence based assay
[10] = Cytotoxicity in human HeLa cells assessed as reduction in cell viability incubated for 24 hrs by MTT assay; assay type: cell-based
In short: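 MTT assay. HeLa (3×10^3 cells) or HepG2 (4×10^3 cells) seeded in DMEM and grown 24 h, then given compound for a further 24 h. Absorbance read at 570 nm against DMSO wells. GI50 from dose-response fit; three experiments, triplicate wells.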

[11] = Toxicity in BALB/c mouse model of skin abscess infected with methicillin-resistant Staphylococcus aureus ATCC 33591 assessed as increase in AST levels at 1.5 to 3 mg/kg injected into shaved area of skin once daily for 4 days; assay type: organism-based; settings: in vivo, other, 96 h; in short: as §2
[12] = target: T1, ATP-dependent Clp protease proteolytic subunit (Staphylococcus aureus (strain NCTC 8325)) (UniProt Q2G036); assay: Inhibition of N-terminal His6-sumo-tagged full length Staphylococcus aureus ClpP expressed in Escherichia coli […] (DE3) assessed as Kinact/Ki ratio […] and measured after 1 hr by fluorescence based assay
T1 sequence (whole entry): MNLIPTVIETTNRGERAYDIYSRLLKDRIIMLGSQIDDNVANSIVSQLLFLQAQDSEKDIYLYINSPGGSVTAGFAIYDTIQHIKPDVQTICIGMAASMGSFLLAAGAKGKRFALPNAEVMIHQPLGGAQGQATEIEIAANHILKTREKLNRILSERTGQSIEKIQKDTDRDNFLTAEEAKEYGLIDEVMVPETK

[13] = target: T2, ATP-dependent Clp protease proteolytic subunit (Staphylococcus aureus (strain NCTC 8325), UniProt Q2G036); assay: Binding affinity to N-terminal His6-sumo-tagged full length Staphylococcus aureus ClpP expressed in Escherichia coli […] assessed as shifting of melting peak of SaClpP by differential scanning calorimetry analysis
T2 sequence (Q2G036 whole entry): T1 sequence (whole entry)
In short: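 DSC: 0.5 mg/mL (25 µM) SaClpP with 100 µM compound or two-fold dilution series, RT; scanned 30-90 °C at 1 °C/min, buffer-buffer scan subtracted; Tm from thermogram peak maximum; single run.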

[14] = target: T2, ATP-dependent Clp protease proteolytic subunit; assay: Inhibition of ClpP in methicillin-resistant Staphylococcus aureus ATCC 33591 assessed as reduction in bacteria-induced hemolysis of sheep erythrocytes by measuring hemoglobin release incubated for 15 mins
[15] = test system: Staphylococcus aureus; assay: (§3) Antivirulence activity against methicillin-resistant Staphylococcus aureus ATCC 33591 infected in BALB/c mouse model of skin abscess assessed as reduction in severe alveolar destruction at 1.5 to 3 mg/kg injected into shaved area of skin once daily for 4 days measured after 12 hrs post last dose by hematoxylin and eosin staining based optical microscopy; assay type: functional, organism-based
In short: (§4)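 Same MRSA ATCC 33591 skin-abscess model in female BALB/c mice (n=5/group), 40 µL compound at 1.5 or 3 mg/kg injected into the infected shaved skin once daily for 4 days. On day 4 infected skin and heart, liver, spleen, lung, kidney fixed in 4% paraformaldehyde, embedded, sectioned, H&E stained and examined by microscopy; PBS-treated uninfected and vehicle controls.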

[16] = Toxicity in BALB/c mouse model of skin abscess infected with methicillin-resistant Staphylococcus aureus ATCC 33591 assessed as effect on creatinine levels at 1.5 to 3 mg/kg injected into shaved area of skin once daily for 4 days; assay type: organism-based; settings: in vivo, other, 96 h; in short: as §2
[17] = Toxicity in BALB/c mouse model of skin abscess infected with methicillin-resistant Staphylococcus aureus ATCC 33591 assessed as effect on albumin levels at 1.5 to 3 mg/kg injected into shaved area of skin once daily for 4 days; assay type: organism-based; settings: in vivo, other, 96 h; in short: as §2
[18] = test system: Staphylococcus aureus; assay: as §3, with “preservation of skin integrity” for “reduction in severe alveolar destruction”; assay type: functional, organism-based; in short: as §4
[19] = Toxicity in BALB/c mouse model of skin abscess infected with methicillin-resistant Staphylococcus aureus ATCC 33591 assessed as effect on LDH levels at 1.5 to 3 mg/kg injected into shaved area of skin once daily for 4 days; assay type: organism-based; settings: in vivo, other, 96 h; in short: as §2

## CC(C)C[C@H](NC(=O)[C@H](Cc1c[nH]c2ccccc12)NC(=O)c1cc(Cl)ccc1Cl)B(O)O
[1]
  inhibition: Active
[2]
  IC50: 69.6 µM
[3]
  growth inhibition (GI): inactive
[4]
  Activity: Non-Toxic
[5]
  inhibition: inactive
[6]
  Activity: Non-Toxic
[7]
  inhibition: Active
[8]
  Activity: Non-Toxic
[9]
  inhibition: inactive
[10]
  GI50 at 24 h: 108 µM
[11]
  Activity: Toxic
[12]
  Ratio: 16.7 ×10² /s.M
[13]
  EC50: 1.27 µM
[14]
  EC50: 1.4 µM
[15]
  Activity: Active
[16]
  Activity: Non-Toxic
[17]
  Activity: Non-Toxic
[18]
  Activity: Active
[19]
  Activity: Non-Toxic
